# Compound activity (PubChem BioAssay)
# Hits are enriched below; roughly 5.6% of the tested compounds scored in any of these assays.
# MPTP block: mitochondrial permeability transition pore inhibitors, primary screen, biochemical, isolated mouse mitochondria, absorbance; 360,000 tested, 1.4% active; AID 602449, 2012; inhibition, % at 10 µM; Ca2+ swelling absorbance, 30 min;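 active = inhibition of 50% or more, scaled per plate between neutral and stimulator controls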;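 also: 0% = DMSO wells given calcium and 100% = 1 mM EGTA wells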
# aDG glyco act: activators of alpha-DG glycosylation, primary screen, uHTS, Pro5-aDG cells, AlphaScreen | alpha-DG glycosylation AlphaScreen (IIH6); 0% Pro5, 100% B10-LARGE cell signal | activation, % at 10 µM | 360,000 tested, 0.22% active;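 active = activation of at least 8% versus controls, or a plate z-score of at least 8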;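 also: Pro5 are CHO cells carrying HIG-tagged alpha-DG that lacks glycosylation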
# GRIN3A LBD mod: binders of NR3A ligand-binding domain, primary screen, biophysical, differential scanning fluorimetry, uHTS | NR3A LBD differential scanning fluorimetry, Tm shift; 0% = protein alone, 100% = glycine-bound protein | Tm shift relative to glycine control, % at 25 µM | 340,000 tested, 2.5% active | AID 1259313, 2017 | Glutamate receptor ionotropic, NMDA 3A (GRIN3A) ligand-binding domain;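 active = melting temperature shift of at least 10% of the positive control shift, at one fixed dose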
# UPR XBP1 act: activators of adaptive XBP1 UPR arm, primary screen, cell-based, CHO-XBP1 luciferase reporter, luminescence, uHTS; activation, % at 20 µM; IRE1-XBP1 UPR activation; percent of tunicamycin response, DMSO as zero; AID 463104, 2010; 330,000 tested, 0.33% active;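 active = versus positive control, 20 µM dose yields 30% or more activation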;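 also: 100% = tunicamycin at 10 µg/mL and 0% = DMSO only wells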
#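 Assay system: IRE1-XBP1 luciferase reporter CHO line. Input: 1000 cells/well. Buffer or medium: F12 with 10% serum. Doses: 20 µM, 1% DMSO. Times: overnight seeding at 37 °C, 6 h compound treatment at 37 °C. Technique: Steady-Glo luciferase glow luminescence, 10 min after reagent addition.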
# CHOP inhibitor: inhibitors of CHOP promoter induction, primary screen, cell-based, unfolded protein response, luciferase reporter; CHO-K1 CHOP-promoter luciferase, tunicamycin-induced, 15-18 h; inhibition, % at 10 µM; 220,000 tested, 3.8% active;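 active = compounds that reduced the stress-induced luciferase reporter signal by more than about 70% of percent inhibition, limit read from the data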;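 also: 0% = tunicamycin plus vehicle and 100% = wells without tunicamycin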
# UPR CHOP act: activators of apoptotic CHOP UPR arm, primary screen, cell-based, CHO-CHOP luciferase reporter, luminescence, uHTS | UPR activation; percent of tunicamycin response over DMSO baseline | 330,000 tested, 0.34% active | activation, % at 10 µM | AID 449763, 2010;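 active = at 10 µM dose, activation of 40% or more, normalized to positive control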;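 also: 100% = tunicamycin at 10 µg/mL and 0% = DMSO alone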
#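 Assay system: CHO cells with stable CHOP pathway luciferase reporter; Buffer or medium: F12 plus 10% serum; Times: 16-18 h cell attachment, then 6 h compound exposure, 37 °C; Signal: luciferase luminescence; Read-out basis: percent activation relative to tunicamycin control; Control set: tunicamycin high control, DMSO low control.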
# UPR XBP1 confirm: IRE1-XBP1 UPR arm activators, confirmation, cell-based, CHO-XBP1 luciferase reporter, luminescence, single concentration. 1,000 tested, 63% active. shares compounds with UPR XBP1 act. AID 485299, 2010. activation, % at 20 µM;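 active = reporter signal at least 30% of the positive control's activation in two or more of four replicate wells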;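 also: plate controls were DMSO negative control for no effect and tunicamycin 10 µg/mL positive control for full effect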
# The depositor's hits bear a star; · = no result given.
SMILES,MPTP block,aDG glyco act,GRIN3A LBD mod,UPR XBP1 act,CHOP inhibitor,UPR CHOP act,UPR XBP1 confirm
O=c1oc(-c2ccccc2)cc2ccccc12,-1.3,0.1,·,·,·,·,·
O=C1NC(=S)N/C1=C\C=C\c1ccccc1,0.8,0.0,-8.8,39.1*,11.9,0.5,5.1
COc1ccc(/C=C2\SC(=O)N(CCCC(=O)Nc3ccc(C(=O)O)cc3)C2=O)cc1OC,-1.0,0.1,1.0,-2.7,·,0.9,·
COC(=O)c1ccc(CSc2nc3ccccc3c(=O)n2-c2ccccc2)o1,-0.3,0.4,0.6,34.7*,29.9,-2.1,11.9
O=C(O)CCCCCC[C@H]1C(=O)NC(=O)N1CC[C@@H](O)C1CCCCC1,·,·,·,·,1.0,·,·
C[C@H]1[C@H](C)CC[C@]2(C(=O)O)CC[C@]3(C)C(=CC[C@@H]4[C@@]5(C)C[C@@H](O)[C@H](O)C(C)(C)[C@@H]5CC[C@]43C)[C@H]12,3.2,0.1,-3.3,103.3*,72.4*,1.4,123.7*
CCOC(=O)CC(=O)CSc1nc(-c2ccc3c(c2)OCO3)cc(C(F)(F)F)c1C#N,1.8,0.4,0.9,37.6*,8.7,-2.1,11.2
Cc1cccc(N(C(=O)CCC(=O)Nc2cc(C)on2)C(C(=O)NC2CCCC2)c2ccccc2)c1 (stereo not given),7.4,0.0,-1.7,-5.3,·,0.1,·
COc1cccc(C(=O)Nc2ccc3c(c2)C(=O)c2ccccc2C3=O)c1,3.0,-0.3,15.9*,91.1*,11.6,24.0,3.8
COc1ccc(-c2nnc(SCC(=O)Nc3sc4c(c3C#N)CCCC4)n2-c2ccccc2)cc1,5.2,0.0,0.8,34.6*,68.6,-0.6,61.2*
COc1ccc(/C=N/Nc2cc(C)nc3ccc(Br)cc23)cc1,20.7,-0.5,-4.7,32.1*,·,20.0,36.3*
c1ccc(CCNc2ccccn2)nc1,-0.3,1.5,-1.0,·,·,·,·
O=C(Oc1ccc(F)cc1C(=O)/C=C/c1cccs1)c1cccc([N+](=O)[O-])c1,0.9,-0.4,3.5,37.6*,-35.6,8.3,82.7*
CC(C)Cn1c(N)c(C(=O)COC(=O)c2ccc(Cl)cc2)c(=O)n(C)c1=O,-0.3,4.4,-1.4,2.5,20.6,0.9,·
Cc1ccc(CN2C(=O)C(=O)c3cc(C)ccc32)cc1,-1.1,0.3,-3.1,35.1*,·,4.1,29.1*
CCCCNC(=O)C1(C)CCC(=O)N1CCCn1ccnc1 (stereo not given),0.2,0.0,·,·,·,·,·
O=C(Nc1ccc2c(c1)OCO2)c1cc(-c2ccc(O)cc2)on1,-1.6,-0.1,18.1*,35.6*,·,4.8,10.5
Cc1ccc(S(=O)(=O)N2CCN(C(=O)Cn3c(=O)cnc4ccccc43)CC2)cc1,-0.4,-0.1,3.8,-1.1,·,-0.1,·
NCCCC[C@@H](C(=O)N1CCNCC1)n1cc([C@@H](N)CO)nn1,0.2,-0.1,-1.1,4.0,7.3,-0.1,·
Cc1cc(C)nc(NC(=O)c2ccc(COc3ccccc3Cl)cc2)c1,-3.8,3.5,4.2,-0.7,8.9,-0.7,·
O=C(c1cccc(S(=O)(=O)NCc2ccccc2)c1)N1CCCCC1,-0.3,0.3,1.7,-2.2,·,-0.3,·
C#Cc1ccc([C@@H]2C=C(C(=O)OCC=C)O[C@H](OCc3ccc(CO)cc3)C2)cc1,1.2,0.2,-5.8,3.4,26.6,-1.2,·
